Rin1-Abl PPI inh = human Rin1-Abl interaction inhibition; P00519+Q13671; TR-FRET Rin1/Abl binding, biochemical; inhibition, % at 7.35 µM; actives 0.4% (n = 360,000); in the data active = inhibition above about 5%, passing the limit was not always enough
Target sequence (P00519 whole entry, looked up): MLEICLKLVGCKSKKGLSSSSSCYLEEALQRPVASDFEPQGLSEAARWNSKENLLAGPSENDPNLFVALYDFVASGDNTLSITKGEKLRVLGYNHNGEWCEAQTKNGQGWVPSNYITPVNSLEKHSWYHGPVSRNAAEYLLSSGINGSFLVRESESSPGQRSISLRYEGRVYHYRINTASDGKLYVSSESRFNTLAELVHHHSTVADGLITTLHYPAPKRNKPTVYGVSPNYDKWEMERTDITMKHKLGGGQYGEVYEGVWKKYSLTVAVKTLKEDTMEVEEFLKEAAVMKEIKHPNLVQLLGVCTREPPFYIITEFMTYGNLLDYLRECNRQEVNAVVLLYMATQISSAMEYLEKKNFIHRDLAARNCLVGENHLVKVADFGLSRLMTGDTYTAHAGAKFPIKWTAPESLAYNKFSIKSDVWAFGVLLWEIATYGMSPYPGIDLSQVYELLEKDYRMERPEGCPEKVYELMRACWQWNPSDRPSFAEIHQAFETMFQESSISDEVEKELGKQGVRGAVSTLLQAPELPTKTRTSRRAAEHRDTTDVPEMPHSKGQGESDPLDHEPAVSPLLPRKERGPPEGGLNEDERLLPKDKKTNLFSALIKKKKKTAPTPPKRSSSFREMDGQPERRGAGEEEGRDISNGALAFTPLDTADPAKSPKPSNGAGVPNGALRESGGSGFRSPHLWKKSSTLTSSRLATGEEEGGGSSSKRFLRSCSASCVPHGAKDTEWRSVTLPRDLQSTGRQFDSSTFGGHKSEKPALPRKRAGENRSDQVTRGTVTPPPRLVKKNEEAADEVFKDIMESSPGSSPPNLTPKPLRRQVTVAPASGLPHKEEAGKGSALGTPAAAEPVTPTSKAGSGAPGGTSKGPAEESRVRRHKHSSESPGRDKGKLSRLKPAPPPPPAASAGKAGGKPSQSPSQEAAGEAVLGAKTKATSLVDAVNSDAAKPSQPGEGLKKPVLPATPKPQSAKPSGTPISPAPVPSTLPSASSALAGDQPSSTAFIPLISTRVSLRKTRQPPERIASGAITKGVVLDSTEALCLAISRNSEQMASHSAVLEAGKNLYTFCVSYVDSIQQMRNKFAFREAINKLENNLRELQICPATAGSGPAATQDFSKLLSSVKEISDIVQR
Target sequence (Q13671 whole entry, looked up): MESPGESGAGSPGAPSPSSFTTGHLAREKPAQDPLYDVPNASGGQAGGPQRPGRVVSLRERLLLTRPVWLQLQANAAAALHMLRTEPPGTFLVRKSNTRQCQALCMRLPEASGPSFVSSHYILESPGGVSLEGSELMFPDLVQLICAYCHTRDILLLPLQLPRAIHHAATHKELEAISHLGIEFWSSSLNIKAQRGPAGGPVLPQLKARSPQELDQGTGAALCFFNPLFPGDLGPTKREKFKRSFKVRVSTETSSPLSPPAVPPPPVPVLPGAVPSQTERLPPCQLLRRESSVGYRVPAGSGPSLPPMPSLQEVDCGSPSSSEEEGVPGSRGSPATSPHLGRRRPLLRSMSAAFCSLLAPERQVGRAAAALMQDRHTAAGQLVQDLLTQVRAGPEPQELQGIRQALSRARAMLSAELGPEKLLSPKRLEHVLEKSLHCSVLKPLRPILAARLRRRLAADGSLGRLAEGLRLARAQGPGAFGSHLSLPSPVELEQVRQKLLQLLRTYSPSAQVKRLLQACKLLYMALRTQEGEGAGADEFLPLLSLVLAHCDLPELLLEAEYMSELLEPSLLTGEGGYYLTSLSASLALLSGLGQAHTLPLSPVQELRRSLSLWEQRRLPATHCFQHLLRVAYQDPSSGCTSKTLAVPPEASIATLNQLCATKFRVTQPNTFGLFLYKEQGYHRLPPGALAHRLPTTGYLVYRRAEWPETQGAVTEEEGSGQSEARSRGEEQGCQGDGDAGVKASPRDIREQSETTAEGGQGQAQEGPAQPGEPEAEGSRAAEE
TbMetRS inhib = Trypanosoma brucei MetRS inhibition. inhibition, % at 11.9 µM. actives 0.4% (n = 360,000). AID 624268. purified T. brucei MetRS, ATP depletion, Kinase-Glo luminescence;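 active = inhibition above a per-plate cutoff of the control wells' mean inhibition plus 3 SD, cut at about 5.5% in these data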;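 note: 0% = DMSO wells median and 100% = median of wells with control inhibitor compound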
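Measured by: Kinase-Glo luciferase luminescence reporting remaining unconsumed ATP. Material: purified T. brucei MetRS enzyme. Doses: 11.9 µM compound single dose, 0.9% DMSO. Medium: HEPES buffer containing pyrophosphatase, BSA, spermine, DTT. Times: 15 min preincubation, 2 h reaction, all 25 °C. Reagent: methionine, ATP and bulk E. coli tRNA.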
PKA-R1A act = activates the PKA-R1A holoenzyme complex; PKA-R1A dissociation, Cy5-IP20 fluorescence polarization; scaled: DMSO 0%, 113 µM cGMP 100%; activation, % at 11.4 µM; actives 0.083% (n = 340,000); AID 504707;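 active = percent activation above the mean of all tested compounds plus 3 SD, cut at about 19% in these data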;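 note: higher means more PKAc released from R1A so a rise in polarization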
PKA-R2B act = PKA-R2B complex activation; PKA-R2B holoenzyme dissociation, Cy5-IP20 fluorescence polarization; R2B truncated from residue 108, S112A mutant; 0% DMSO only, 100% 113 µM cGMP; actives 0.079% (n = 340,000); activation, % at 11.4 µM; AID 504700;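 active = activation above a cutoff set at the mean over all compounds plus 3 SD, cut at about 18% in these data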;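 note: higher means more holoenzyme dissociation and a rise in polarization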
Cardio protect = modulators protecting cardiomyocytes from myocardial damage. AID 588492. H9c2 cardiomyocytes, H2O2 injury protection, ATPLite, 2 h. protection from H2O2 cell death, % at 20 µM. actives 0.63% (n = 360,000);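 active = compounds giving at least 50% protection of heart cells from peroxide-induced death in the single-dose screen, raw or plate-pattern-corrected value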;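 note: 0% = DMSO wells with peroxide and 100% = DMSO wells without peroxide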
TbMetRS confirm = Trypanosoma brucei MetRS inhibition confirmed | shares compounds with TbMetRS inhib | T. brucei MetRS enzyme, luminescence (ATP depletion) | inhibition, % at 11.9 µM | actives 93% (n = 1,400); in the data active = inhibition above about 7%
Jurkat cytotox = counter-screen for T. brucei MetRS inhibitors: Jurkat cell cytotoxicity. shares compounds with TbMetRS inhib. Jurkat cells viability, ATP luminescence. inhibition, % at 8.3 µM. actives 12% (n = 1,400); in the data active = inhibition above about 15%;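 note: 0% = vehicle and 100% = reference inhibitor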
TbMetRS FP orth = inhibits T. brucei methionyl tRNA synthetase in orthogonal FP test; AID 651607; inhibition, % at 11.9 µM; purified T. brucei MetRS, fluorescence polarization; shares compounds with TbMetRS inhib; actives 44% (n = 1,400); in the data active = inhibition above about 17%;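 note: 0% = vehicle wells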
Numbers without * were called inactive; . = not tested or not shown. The list is not random: actives were taken first. Their share in the collection is about 1.5%.

SMILES	Rin1-Abl PPI inh	TbMetRS inhib	PKA-R1A act	PKA-R2B act	Cardio protect	TbMetRS confirm	Jurkat cytotox	TbMetRS FP orth
O=C(NCc1nc(-c2ccc(C(F)(F)F)cc2)no1)Nc1cc(Cl)cc(Cl)c1	-1.5	-0.8	-4.4	-4.9	-16.0	.	.	.
C/C(Cl)=C\Cn1c(N2CCCC2)nc2c1c(=O)n(C)c(=O)n2C	1.9	-1.2	0.1	4.5	5.1	.	.	.
O=[N+]([O-])c1ccc(O)c(/C=N/Nc2nc3ccccc3[nH]2)c1	-0.1	9.5*	-1.0	-0.3	35.0	14.2*	97.5*	14.6
CCC(=O)NC(C)c1cc(Cl)c2cccnc2c1O (stereo unspecified)	1.6	0.0	-0.2	1.0	33.8	.	.	.
CCOC(=O)C1=C(C)N=c2s/c(=C/c3ccccc3)c(=O)n2C1c1ccc(OC)c(OC)c1 (stereo unspecified)	-0.2	-1.4	-1.9	4.7	5.4	.	.	.
Cc1cccc(OCCCC(=O)Nc2nc3ccccc3[nH]2)c1	2.8	63.1*	-6.5	4.5	-12.6	67.2*	5.1	46.0*
Cc1cc(C)c(NC(=O)CNC(=O)c2ccc(-n3cncn3)c([N+](=O)[O-])c2)c(C)c1	-3.9	8.0*	-4.0	-9.4	3.4	35.0*	-1.5	14.8
Cn1cc(S(=O)(=O)N2CCOCC2)cc1C(=O)NCc1ccc(Cl)cc1	-3.8	35.7*	-0.7	0.5	4.6	50.8*	-1.5	28.1*
COc1cccc(N=C2SC(CC(=O)Nc3ccccc3)C(=O)N2Cc2ccccn2)c1 (stereo unspecified)	-1.1	6.6*	7.4	-2.9	4.3	11.1*	2.6	9.1
CSC[C@H]1CN(Cc2cccnc2)C(=O)[C@@H]1CC(=O)Nc1ccc(Br)cc1	4.2	68.8*	1.0	-3.0	-2.9	82.0*	-7.4	51.3*
Oc1c(Cl)cc(Cl)cc1CNc1nc2ccccc2[nH]1	1.1	92.9*	5.5	-6.6	-18.7	107.6*	0.3	101.9*
COc1ccc(/C(C#N)=C/c2cccnc2)cc1	-2.1	6.1*	5.7	0.9	-3.2	15.0*	-1.0	7.9
CCOC(=O)c1c(-c2ccccc2Cl)csc1NC(=O)c1cc(S(=O)(=O)N2CCOCC2)ccc1C	-4.5	-0.5	7.3	-3.5	-5.8	.	.	.
CCOc1ccc(/C=N/NC(=O)c2nnn(-c3nonc3N)c2-c2ccc(OCC)cc2)cc1	4.7	-0.9	-4.9	4.4	1.7	.	.	.
C[C@@H]1CN([C@H](C)CO)C(=O)c2cc(NC(=O)Nc3ccc(C(F)(F)F)cc3)ccc2O[C@H]1CN(C)S(=O)(=O)c1cccs1	1.2	0.0	-4.1	-8.3	-3.4	.	.	.
Cc1ccccc1OCCSCc1nc2ccccc2[nH]1	-2.7	6.2*	-14.5	-7.9	-13.2	16.8*	6.4	5.6
O=C(Nc1ccc(F)cc1)Nc1ccccc1C(=O)NCCN1CCNC1=O	-0.5	-0.1	.	.	2.0	.	.	.
CCC[C@H]1CN(Cc2cccnc2)C(=O)[C@@H]1CC(=O)Nc1ccc(Br)cc1	-4.3	71.6*	-6.7	-6.4	-7.0	87.3*	-3.6	61.0*
COC(=O)c1cc(-c2ccc(Br)cc2)n[nH]1	1.3	10.3*	-0.4	-6.1	-8.7	28.0*	-5.0	11.9
COc1cccc(CNC(=O)CSc2nc3ccc(C)cc3[nH]2)c1	-1.1	5.8*	2.2	6.3	-5.5	20.3*	-3.2	8.0
CCCn1cnc2cc(NCc3ccccn3)ccc21	-1.4	-0.2	-4.4	-4.8	-30.2	.	.	.
O=C(Nc1ccc(NS(=O)(=O)c2ccccc2)c(Cl)c1)c1ccccc1	-0.1	-0.3	11.0	8.5	0.4	.	.	.
Cc1c(CN2CCCC(C(=O)c3cccc(OC(C)C)c3)C2)c(=O)n(-c2ccccc2)n1C (stereo unspecified)	-1.0	-0.1	-3.2	-4.7	5.5	.	.	.
COc1cccc(NC(=O)CSc2nnc3c(n2)[nH]c2ccc(C)cc23)c1	-0.8	79.8*	2.6	6.5	-0.6	96.2*	4.2	93.2*
CCOCc1cc(=O)[nH]c(SC)n1	0.9	-0.4	-8.5	-2.9	1.8	.	.	.
SMILES	Rin1-Abl PPI inh	TbMetRS inhib	PKA-R1A act	PKA-R2B act	Cardio protect	TbMetRS confirm	Jurkat cytotox	TbMetRS FP orth
c1ccc2[nH]c(CSc3nc4ccccc4s3)nc2c1	1.2	8.1*	1.7	-4.1	-33.1	19.7*	7.5	5.5
CC1CN(C(=O)CCNC(=O)c2ccccc2Cl)CC(C)O1 (stereo unspecified)	0.7	-0.4	-4.8	-0.4	0.3	.	.	.
Cc1cccc(OCCSCc2nc3ccccc3[nH]2)c1	-1.7	8.7*	-9.7	-2.0	-27.7	19.6*	-1.5	5.8
O=C(NCC(O)c1nc2ccccc2[nH]1)c1cc2ccccc2[nH]1 (stereo unspecified)	-2.6	50.6*	.	.	4.3	68.1*	0.0	40.5*
O=C(Nc1ccc2c(c1)OCO2)c1cc(C2CCCN(C(=O)CCc3ccccc3)C2)on1 (stereo unspecified)	2.1	-0.1	.	.	-1.3	.	.	.
CCCC(=O)NC(c1ccco1)c1cc(Cl)c2cccnc2c1O (stereo unspecified)	3.2	-0.1	-9.9	-9.4	35.2	.	.	.
CCn1c(=O)c2c(nc(SCC(=O)Nc3ccccc3)n2C)n(C)c1=O	1.4	-0.2	0.5	6.1	0.3	.	.	.
O=C(NNC(=S)Nc1ccc(F)cc1)C1CC1c1ccc(Cl)cc1 (stereo unspecified)	-0.9	48.0*	-7.4	0.0	0.7	66.3*	5.8	41.2*
O=C(CNS(=O)(=O)c1ccc([N+](=O)[O-])cc1)N/N=C\c1ccc(O)cc1	0.7	0.1	-10.7	-2.0	21.6	.	.	.
C[C@H](NC(=O)c1ccccc1)C(=O)Nc1nc(-c2ccccn2)cs1	0.0	-0.5	9.7	-0.5	20.7	.	.	.
Nc1n[nH]c(N)c1N=Nc1ccc(Cl)cc1Cl	3.5	9.7*	-8.9	1.4	-5.3	22.2*	19.2*	35.9*
CN(c1ccccc1)S(=O)(=O)c1cccc(C(=O)OCC(=O)Nc2ccc(C(N)=O)cc2)c1	-1.6	-0.3	-7.4	-2.1	-1.3	.	.	.
c1ccc2[nH]c(CCCCc3nc4ccccc4[nH]3)nc2c1	2.5	6.4*	-7.2	-9.6	9.4	16.3*	0.9	11.8
Cc1ccc2[nH]c(=O)c(CN(CCN3CCOCC3)C(=O)Nc3ccc(F)cc3)cc2c1	-5.9	5.9*	4.2	-0.5	40.5	9.1*	3.1	-0.3
Nc1cc2nc[nH]c2cc1N	-2.5	6.3*	-8.6	-18.1	-0.9	10.0*	-7.1	3.8

From PubChem
